In brackets after ≈: the same amount, converted by molar mass.
Tests used:
[1] = test system: Escherichia coli; test: Antibacterial activity against Escherichia coli V6311/65 after 18 to 24 hrs by agar dilution method; assay type: functional
Procedure, shortened: (§1)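 MICs were determined by agar dilution on test agar. An overnight tryptosoy broth culture was diluted in the same broth to about 10⁶ cells/mL and spotted with an inoculating device onto agar containing serial twofold dilutions of compound. Plates were incubated at 37 °C for 18–20 h, and the MIC was the lowest concentration with no visible growth.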

[2] = test system: Pseudomonas aeruginosa; test: Antibacterial activity against Pseudomonas aeruginosa 77/2 after 18 to 24 hrs by agar dilution method; assay type: functional; procedure, shortened: as §1
[3] = test system: Pseudomonas aeruginosa; test: Antibacterial activity against Pseudomonas aeruginosa 110/2 after 18 to 24 hrs by agar dilution method; assay type: functional; procedure, shortened: as §1
[4] = test system: Staphylococcus; test: Antibacterial activity against coagulase negative Staphylococcus after 18 to 24 hrs by agar dilution method; assay type: functional
Procedure, shortened: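 Agar dilution on test agar holding serial twofold dilutions of compound. Overnight tryptosoy broth cultures were diluted in the same broth to about 10⁶ cells/mL and spotted with an inoculating device. Plates were incubated at 37 °C for 18–20 h.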

[5] = test system: Streptococcus pneumoniae; test: Antibacterial activity against Streptococcus pneumoniae 0025 after 18 to 24 hrs by agar dilution method; assay type: functional; procedure, shortened: as §1
[6] = test system: Escherichia coli; test: Antibacterial activity against Escherichia coli 1507 after 18 to 24 hrs by agar dilution method; assay type: functional; procedure, shortened: as §1
[7] = test system: Proteus mirabilis; test: Antibacterial activity against Proteus mirabilis 174/3 after 18 to 24 hrs by agar dilution method; assay type: functional; procedure, shortened: as §1
[8] = test system: Enterococcus durans; test: Antibacterial activity against Streptococcus durans D after 18 to 24 hrs by agar dilution method; assay type: functional; procedure, shortened: as §1
[9] = test system: Enterococcus faecalis; test: Antibacterial activity against Enterococcus faecalis 2347 after 18 to 24 hrs by agar dilution method; assay type: functional; procedure, shortened: as §1
[10] = test system: Staphylococcus aureus; test: Antibacterial activity against Staphylococcus aureus giorgio after 18 to 24 hrs by agar dilution method; assay type: functional; procedure, shortened: as §1
[11] = test system: Bacillus subtilis; test: Antibacterial activity against Bacillus subtilis ATCC 6633 after 18 to 24 hrs by agar dilution method; assay type: functional; procedure, shortened: as §1
[12] = Antibacterial activity against Salmonella give after 18 to 24 hrs by agar dilution method; assay type: functional, Salmonella enterica subsp. enterica serovar Give; conditions: Salmonella enterica; procedure, shortened: as §1
[13] = test system: Haemophilus influenzae; test: Antibacterial activity against Haemophilus influenzae 1210 after 18 to 24 hrs by agar dilution method; assay type: functional; procedure, shortened: as §1
[14] = test system: Proteus vulgaris; test: Antibacterial activity against Proteus vulgaris 868 after 18 to 24 hrs by agar dilution method; assay type: functional; procedure, shortened: as §1
[15] = test system: Serratia marcescens; test: Antibacterial activity against Serratia marcescens 3349 after 18 to 24 hrs by agar dilution method; assay type: functional; procedure, shortened: as §1
[16] = test system: Escherichia coli; test: Antibacterial activity against Escherichia coli 0126 after 18 to 24 hrs by agar dilution method; assay type: functional; procedure, shortened: as §1
[17] = test system: Salmonella; test: Antibacterial activity against Salmonella orion after 18 to 24 hrs by agar dilution method; assay type: functional; procedure, shortened: as §1
[18] = test system: Providencia rettgeri; test: Antibacterial activity against Proteus rettgeri 936 after 18 to 24 hrs by agar dilution method; assay type: functional; procedure, shortened: as §1
[19] = test system: Escherichia coli; test: Antibacterial activity against Escherichia coli 086 after 18 to 24 hrs by agar dilution method; assay type: functional; procedure, shortened: as §1
[20] = test system: Corynebacterium diphtheriae; test: Antibacterial activity against Corynebacterium diphtheriae after 18 to 24 hrs by agar dilution method; assay type: functional; procedure, shortened: as §1
[21] = test system: Streptococcus agalactiae; test: Antibacterial activity against Streptococcus agalactiae B after 18 to 24 hrs by agar dilution method; assay type: functional; procedure, shortened: as §1
[22] = test system: Pasteurella multocida; test: Antibacterial activity against Pasteurella multocida after 18 to 24 hrs by agar dilution method; assay type: functional; procedure, shortened: as §1
[23] = test system: Escherichia coli; test: Antibacterial activity against Escherichia coli TEM after 18 to 24 hrs by agar dilution method; assay type: functional; procedure, shortened: as §1
[24] = test system: Serratia marcescens; test: Antibacterial activity against Serratia marcescens 6093 after 18 to 24 hrs by agar dilution method; assay type: functional; procedure, shortened: as §1
[25] = test system: Salmonella typhimurium; test: Antibacterial activity against Salmonella Typhimurium after 18 to 24 hrs by agar dilution method; assay type: functional, Salmonella enterica subsp. enterica serovar Typhimurium; conditions: Salmonella enterica; procedure, shortened: as §1
[26] = test system: Salmonella typhi; test: Antibacterial activity against Salmonella typhi after 18 to 24 hrs by agar dilution method; assay type: functional, Salmonella enterica subsp. enterica serovar Typhi; conditions: Salmonella enterica
Procedure, shortened: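 Agar dilution on test agar with serial twofold dilutions of compound. Overnight tryptosoy broth cultures diluted in the same broth to about 10⁶ cells/mL, then applied with an inoculating device. Plates incubated at 37 °C for 18–20 h.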

[27] = test system: Proteus mirabilis; test: Antibacterial activity against Proteus mirabilis 112/3 after 18 to 24 hrs by agar dilution method; assay type: functional; procedure, shortened: as §1

## C[C@@H](O)[C@H]1C(=O)N2C(C(=O)O)=C(SCCNC=N)C[C@H]12 [IMIPENEM ANHYDROUS]
[1]
  MIC: 0.05 µg/mL (≈ 0.167 µM)
[2]
  MIC: 0.8 µg/mL (≈ 2.67 µM)
[3]
  MIC: 0.8 µg/mL (≈ 2.67 µM)
[4]
  MIC: 0.025 µg/mL (≈ 0.0835 µM)
[5]
  MIC: < 0.01 µg/mL
[6]
  MIC: 0.1 µg/mL (≈ 0.334 µM)
[7]
  MIC: 0.1 µg/mL (≈ 0.334 µM)
[8]
  MIC: 0.1 µg/mL (≈ 0.334 µM)
[9]
  MIC: 1.56 µg/mL (≈ 5.22 µM)
[10]
  MIC: 0.02 µg/mL (≈ 0.0668 µM)
[11]
  MIC: 0.03 µg/mL (≈ 0.1 µM)
[12]
  MIC: 0.2 µg/mL (≈ 0.668 µM)
[13]
  MIC: 6.25 µg/mL (≈ 20.9 µM)
[14]
  MIC: 0.1 µg/mL (≈ 0.334 µM)
[15]
  MIC: 0.781 µg/mL (≈ 2.61 µM)
[16]
  MIC: 0.1 µg/mL (≈ 0.334 µM)
[17]
  MIC: 0.2 µg/mL (≈ 0.668 µM)
[18]
  MIC: 0.2 µg/mL (≈ 0.668 µM)
[19]
  MIC: 0.1 µg/mL (≈ 0.334 µM)
[20]
  MIC: < 0.01 µg/mL
[21]
  MIC: 0.01 µg/mL (≈ 0.0334 µM)
[22]
  MIC: < 0.01 µg/mL
[23]
  MIC: 0.2 µg/mL (≈ 0.668 µM)
[24]
  MIC: 0.4 µg/mL (≈ 1.34 µM)
[25]
  MIC: 0.4 µg/mL (≈ 1.34 µM)
[26]
  MIC: 0.05 µg/mL (≈ 0.167 µM)
[27]
  MIC: 0.2 µg/mL (≈ 0.668 µM)
